# Experimental data from BindingDB's records for doi:10.1021/jm050754u (Abbott Laboratories, 2006).
# Molecular target: Bcl-2-like protein 1 (Homo sapiens, UniProt Q07817)
# Test: Activity towards mouse FL5.12 cell line transfected with Bcl-XL in presence of gelatin
# Procedure, shortened: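 Bcl-XL-transfected murine FL5.12 (IL-3 dependent) grown in RPMI with 10% FBS and WEHI-3B conditioned medium as the IL-3 source. Switched to IL-3-depleted, FBS-free medium for 2 days. Then placed in gelatin assay medium (3.4 mg/mL bovine gelatin) or 3% FBS assay medium. Serial compound dilutions added for 24 h. Viability read by MTS or CellTiter-Glo; duplicate values per determination; EC50.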
# Chain of Bcl-2-like protein 1 (Q07817 whole entry): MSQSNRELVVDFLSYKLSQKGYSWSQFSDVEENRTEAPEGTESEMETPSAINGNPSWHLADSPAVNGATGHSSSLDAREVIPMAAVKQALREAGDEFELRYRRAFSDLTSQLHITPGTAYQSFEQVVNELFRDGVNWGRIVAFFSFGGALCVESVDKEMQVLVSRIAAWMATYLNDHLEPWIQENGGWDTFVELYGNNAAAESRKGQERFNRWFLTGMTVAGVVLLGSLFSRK
row,EC50 [µM],SMILES
1,3.05,COc1cc(CCCN2CCOCC2)ccc1-c1ccc(C(=O)NS(=O)(=O)c2ccc(N[C@H](CCCCN)CSc3ccccc3)c([N+](=O)[O-])c2)cc1 [4-((R)-5-amino-1-phenylsulfanylmethylpentylamino)-N-[2'-methoxy-4'-(3-morpholin-4-ylpropyl)biphenyl-4-carbonyl]-3-nitrobenzenesulfonamide]

# Molecular target: not listed separately
# Test: Activity towards mouse FL5.12 cell line transfected with Bcl-XL in presence of gelatin
row,SMILES,EC50 [µM]
1,"CN(C)CCC[C@H](CSc1ccccc1)Nc1ccc(S(=O)(=O)NC(=O)c2ccc(N3CCC(C)(C)CC3)cc2)cc1[N+](=O)[O-] [4-((R)-4-dimethylamino-1-phenylsulfanylmethylbutylamino)-N-[4-(4,4-dimethylpiperidin-1-yl)benzoyl]-3-nitrobenzenesulfonamide]",2
2,"CN(C)C(=O)C[C@H](CSc1ccccc1)Nc1ccc(S(=O)(=O)NC(=O)c2ccc(N3CCC(C)(C)CC3)cc2)cc1[N+](=O)[O-] [(R)-3-{4-[4-(4,4-dimethylpiperidin-1-yl)benzoylsulfamoyl]-2-nitrophenylamino}-N,N-dimethyl-4-phenylsulfanylbutyramide]",2.14
3,"CC1(C)CCN(c2ccc(C(=O)NS(=O)(=O)c3ccc(N[C@H](CCN4CCOCC4)CSc4ccccc4)c([N+](=O)[O-])c3)cc2)CC1 [N-[4-(4,4-dimethylpiperidin-1-yl)benzoyl]-4-((R)-3-morpholin-4-yl-1-phenylsulfanylmethylpropylamino)-3-nitrobenzenesulfonamide]",0.368
4,"COc1cc(CCCN2CCOCC2)ccc1-c1ccc(C(=O)NS(=O)(=O)c2ccc(N[C@@H](CSc3ccccc3)CC(=O)N(C)C)c([N+](=O)[O-])c2)cc1 [(R)-3-(4-{[2'-methoxy-4'-(3-morpholin-4-ylpropyl)biphenyl-4-carbonyl]sulfamoyl}-2-nitrophenylamino)-N,N-dimethyl-4-phenylsulfanylbutyramide]",1.28
5,"CN(C)CCCC[C@H](CSc1ccccc1)Nc1ccc(S(=O)(=O)NC(=O)c2ccc(N3CCC(C)(C)CC3)cc2)cc1[N+](=O)[O-] [4-((R)-5-dimethylamino-1-phenylsulfanylmethylpentylamino)-N-[4-(4,4-dimethylpiperidin-1-yl)benzoyl]-3-nitrobenzenesulfonamide]",1.08
6,"CC1(C)CCN(c2ccc(C(=O)NS(=O)(=O)c3ccc(N[C@@H](CCN4CCOCC4)CSc4ccccc4)c([N+](=O)[O-])c3)cc2)CC1 [N-[4-(4,4-dimethylpiperidin-1-yl)benzoyl]-4-((S)-3-morpholin-4-yl-1-phenylsulfanylmethylpropylamino)-3-nitrobenzenesulfonamide]",4.2
7,"CC1(C)CCN(c2ccc(C(=O)NS(=O)(=O)c3ccc(N[C@H](CCCCN)CSc4ccccc4)c([N+](=O)[O-])c3)cc2)CC1 [4-((R)-5-amino-1-phenylsulfanylmethylpentylamino)-N-[4-(4,4-dimethylpiperidin-1-yl)benzoyl]-3-nitrobenzenesulfonamide]",4.13
8,COc1cc(CCCN2CCOCC2)ccc1-c1ccc(C(=O)NS(=O)(=O)c2ccc(N[C@H](CCN3CCOCC3)CSc3ccccc3)c([N+](=O)[O-])c2)cc1 [N-[2'-methoxy-4'-(3-morpholin-4-ylpropyl)biphenyl-4-carbonyl]-4-((R)-3-morpholin-4-yl-1-phenylsulfanylmethylpropylamino)-3-nitrobenzenesulfonamide],0.382
9,"CN(C)CC[C@@H](CSc1ccccc1)Nc1ccc(S(=O)(=O)NC(=O)c2ccc(N3CCC(C)(C)CC3)cc2)cc1[N+](=O)[O-] [4-((S)-3-dimethylamino-1-phenylsulfanylmethylpropylamino)--[4-(4,4-dimethylpiperidin-1-yl)benzoyl]-3-nitrobenzenesulfonamide]",9.5

# Now from value to compound:
row,EC50 [µM],SMILES
1,0.399,COc1cc(CCCN2CCOCC2)ccc1-c1ccc(C(=O)NS(=O)(=O)c2ccc(N[C@H](CCN(C)C)CSc3ccccc3)c([N+](=O)[O-])c2)cc1 [4-((R)-3-dimethylamino-1-phenylsulfanylmethylpropylamino)-N-[2'-methoxy-4'-(3-morpholin-4-ylpropyl)biphenyl-4-carbonyl]-3-nitrobenzenesulfonamide]
2,1.2,COc1cc(CCCN2CCOCC2)ccc1-c1ccc(C(=O)NS(=O)(=O)c2ccc(N[C@H](CCCCN(C)C)CSc3ccccc3)c([N+](=O)[O-])c2)cc1 [4-((R)-5-dimethylamino-1-phenylsulfanylmethylpentylamino)-N-[2'-methoxy-4'-(3-morpholin-4-ylpropyl)biphenyl-4-carbonyl]-3-nitrobenzenesulfonamide]
3,3.01,COc1cc(CCCN2CCOCC2)ccc1-c1ccc(C(=O)NS(=O)(=O)c2ccc(N[C@H](CCCN(C)C)CSc3ccccc3)c([N+](=O)[O-])c2)cc1 [4-((R)-4-Dimethylamino-1-phenylsulfanylmethylbutylamino)-N-[2'-methoxy-4'-(3-morpholin-4-ylpropyl)biphenyl-4-carbonyl]-3-nitrobenzenesulfonamide]
4,32.5,COc1cc(CCCN2CCOCC2)ccc1-c1ccc(C(=O)NS(=O)(=O)c2ccc(N[C@@H](CCN(C)C)CSc3ccccc3)c([N+](=O)[O-])c2)cc1 [4-((S)-3-dimethylamino-1-phenylsulfanylmethylpropylamino)-N-[2'-methoxy-4'-(3-morpholin-4-ylpropyl)biphenyl-4-carbonyl]-3-nitrobenzenesulfonamide]
